Published values of several laboratories.
Each line is one published result; the experiments were not run side by side.
Target: Serine/threonine-protein kinase 10 (STK10, Homo sapiens, UniProt O94804)

CNC(=O)c1cc(Oc2ccc(NC(=O)Nc3ccc(Cl)c(C(F)(F)F)c3)cc2)ccn1 — inhibition (enzyme activity; inhibitor; 10 µM): 88%
CN([C@@H]1CCc2c(CC(=O)O)c3ccccc3n2C1)S(=O)(=O)c1ccc(F)cc1 — remaining binding (cell-free assay; competition with immobilised ligand; 1 µM): 100%
CCN(CC)CCNC(=O)c1c(C)[nH]c(/C=C2\C(=O)Nc3ccc(F)cc32)c1C — inhibition (enzyme activity; inhibitor; 0.3 µM): 37%
Cc1ccc(NC(=O)c2ccc(C)c(C(F)(F)F)c2)cc1C#Cc1nn(C2CCC(O)CC2)c2ncnc(N)c12 (centres unmarked) — remaining signal (cell-free assay; 10 µM): 16%
O=C(Nc1cnn(-c2csc(C(=O)NC3COC3)c2)c1)Nc1c(F)cccc1Cl — remaining activity (enzyme activity; inhibitor; 5 µM): 89%
Cc1cnn2ncc(-c3ccnc(N(C)C)n3)c2c1 — remaining binding (binding; 1 µM): 100%
C#Cc1cccc(Nc2ncnc3cc(OCCOC)c(OCCOC)cc23)c1 — remaining signal (cell-free assay; 0.5 µM): 20.3%
NS(=O)(=O)c1cc(NC(=O)Cc2ccccc2)ccc1Oc1cccc(Cl)c1 — remaining binding (cell-free assay; competition with immobilised ligand; 1 µM): 65%
O=C1Nc2ccc(Cl)cc2C1=Cc1cc(Cl)c(O)c(Cl)c1 — remaining signal (cell-free assay; 0.5 µM): 77.1%
O=C(O)[C@H]1[C@H](Cn2nnc3ccccc3c2=O)CC[C@@H]1C(=O)c1ccc(OCCC2CCOCC2)cc1 — remaining binding (cell-free assay; competition with immobilised ligand; 1 µM): 100%
Nc1ncnc2occ(-c3ccc(NC(=O)Nc4cc(C(F)(F)F)ccc4F)cc3)c12 — remaining signal (cell-free assay; inhibitor; 20 µM): 0%
Nc1cnc(N2CCc3cc(S(=O)(=O)Nc4c(F)cc(Cl)cc4F)cc(N4CCCC4=O)c32)nc1 — remaining binding (cell-free assay; competition with immobilised ligand; 1 µM): 100%
CCN1CCN(Cc2ccc(NC(=O)c3ccc(C)c(Oc4ccnc5[nH]ccc45)c3)cc2C(F)(F)F)CC1 — inhibition (target engagement in cells; inhibitor; chemoproteomics; Huh-7; 1 µM): -148%
CNCc1ccccc1-c1csc([C@H](C)Nc2nc(C)nc3cc(OC)c(OC)cc23)c1 — remaining binding (cell-free assay; competition with immobilised ligand; 1 µM): 100%
CC/C(=N\NC(=O)NCc1cccc(O)c1)c1ccc(O)c(C)c1O — inhibition (enzyme activity; inhibitor; 0.1 µM): 1%
O=C(Nc1cnn(-c2csc(C(=O)NC3COC3)c2)c1)Nc1ccccc1Cl — remaining activity (enzyme activity; inhibitor; 5 µM): 87.9%
O=C1CCc2cc(Nc3cc(OC4CCOCC4)c([N+](=O)[O-])cc3Cl)ccc2N1 — remaining binding (cell-free assay; competition with immobilised ligand; 1 µM): 100%
CN1CC(Oc2cnc(C#N)cc2-c2ccn3nc(NC(=O)C4CC4)cc3c2)C1 — inhibition (enzyme activity; inhibitor; 1 µM): 30%
c1ccc(N2CCN(Cc3nc4ccccc4[nH]3)CC2)nc1 — remaining binding (binding; competition with immobilised ligand; 1 µM): 100%
Cc1ccc(Nc2nccc(N(C)c3ccc4c(C)n(C)nc4c3)n2)cc1S(N)(=O)=O — remaining activity (enzyme activity; inhibitor; 0.5 µM): 50.1%
CCN1CCN(Cc2ccc(NC(=O)c3ccc(C)c(/C=C/c4cnc5[nH]ccc5c4OC)c3)cc2C(F)(F)F)CC1 — inhibition (target engagement in cells; inhibitor; chemoproteomics; A-375; 0.5 µM): -69.1%
COc1cc(Cl)c(C(=O)N[C@@H](CN[C@H]2CC[C@@H](N)CC2)Cc2ccc(C#N)cc2)cc1-c1ccc(CN[C@H](C)c2ccc(C)cc2)o1 — remaining activity (enzyme activity; inhibitor; 1 µM): 110%
Cc1cnc(NC2CCOCC2)nc1-n1cnc(C(=O)NC(CN)c2cc(F)cc(Cl)c2)c1 (centres unmarked) — remaining activity (enzyme activity; inhibitor; radiometric; 1 µM): 87%
